Source: PMC12339990 (Scientific Reports, 2025)
Entries after “also recorded” stand apart in the source; their conditions may differ.

Legend:
Design in all cases: species or system Syrian hamsters (Mesocricetus auratus)
recombinant MSP (rMSP) = target: T1, recombinant MSP (rMSP) (Mesocricetus auratus, UniProt Q9QXU1); test: Fluorescence ligand binding / competitive displacement of probe 1-AMA from rMSP; settings: for binding / competitor activity with rMSP in fluorescent-probe assay (in words): probe 1-AMA
T1 sequence (Q9QXU1 16-172): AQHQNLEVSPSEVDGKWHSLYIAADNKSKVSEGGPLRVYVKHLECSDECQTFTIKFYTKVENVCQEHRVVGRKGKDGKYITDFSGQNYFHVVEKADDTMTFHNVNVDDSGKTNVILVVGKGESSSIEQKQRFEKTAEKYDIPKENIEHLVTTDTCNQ
Outline: (§1)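 rMSP was expressed in E. coli BL21(DE3) with 1 mM IPTG and purified by Ni-NTA and Sephadex G-75. Assays used 2 µM protein in 20 mM Tris-HCl pH 7.4 at 25 °C, excitation 295 nm, emission read at 485 nm. For Kd, 1-AMA (1 mM methanol stock) was titrated and fitted against free probe, assuming 1:1 binding and fully active protein. Competitors (0.25–40 µM) displaced 2 µM probe. IC50 was taken at half-maximal fluorescence; Ki = IC50/(1+[L]/Kd).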

recombinant FLP (rFLP) = target: T2, recombinant FLP (rFLP) (Mesocricetus auratus, UniProt Q99MG7); test: Fluorescence ligand binding / competitive displacement of probe 1-NPN from rFLP; settings: for binding / competitor activity with rFLP in fluorescent-probe assay (in words): probe 1-NPN
T2 sequence (Q99MG7 17-172): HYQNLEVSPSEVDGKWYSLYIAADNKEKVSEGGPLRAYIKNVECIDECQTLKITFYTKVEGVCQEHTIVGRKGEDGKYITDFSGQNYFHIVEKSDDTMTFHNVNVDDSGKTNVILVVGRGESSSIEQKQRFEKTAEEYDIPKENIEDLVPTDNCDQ
Outline: as §1, with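 “rFLP” for “rMSP”, “425” for “485”, “1-NPN” for “1-AMA”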

rMSP = target: T3, rMSP (Mesocricetus auratus, UniProt Q9QXU1); test: IBMP binding detected by GC-MS of protein peak after gel-filtration; settings: ~7.2 mM IBMP, ~200 µM protein, 25 °C 1 h, Sephadex-G-25, DCM extract
T3 sequence (Q9QXU1 16-172): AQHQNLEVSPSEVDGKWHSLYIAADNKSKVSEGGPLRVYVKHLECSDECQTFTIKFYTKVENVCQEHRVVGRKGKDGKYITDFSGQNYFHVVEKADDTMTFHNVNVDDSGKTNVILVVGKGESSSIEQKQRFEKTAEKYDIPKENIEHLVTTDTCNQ
Outline: (§2)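 The protein–IBMP mix was incubated on a rotary shaker, with chymotrypsin as negative control. After G-25 elution, fractions of the first OD280 peak were mixed with dichloromethane, vortexed and held overnight at −20 °C. The lower organic phase was analyzed by GC-MS: 2 µl splitless, helium 1 ml/min, oven 50→300 °C stepwise, 70 eV ionization, total ion current mode.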

rFLP = target: T4, rFLP (Mesocricetus auratus, UniProt Q99MG7); test: as above; settings: ~7.2 mM IBMP, ~200 µM protein, 25 °C 1 h, Sephadex-G-25, DCM extract
T4 sequence (Q99MG7 17-172): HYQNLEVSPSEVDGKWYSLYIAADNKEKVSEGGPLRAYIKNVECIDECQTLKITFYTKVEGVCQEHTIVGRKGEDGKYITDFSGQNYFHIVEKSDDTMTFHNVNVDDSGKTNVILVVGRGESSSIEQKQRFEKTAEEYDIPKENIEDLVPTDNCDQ
Outline: as §2

[1] = target: T5, nMSP (mixture of three natural MSP forms) (Mesocricetus auratus, UniProt Q9QXU1); test: as above; settings: ~7.2 mM IBMP, ~200 µM protein, 25 °C 1 h, Sephadex-G-25, DCM extract
T5 sequence (Q9QXU1 16-172): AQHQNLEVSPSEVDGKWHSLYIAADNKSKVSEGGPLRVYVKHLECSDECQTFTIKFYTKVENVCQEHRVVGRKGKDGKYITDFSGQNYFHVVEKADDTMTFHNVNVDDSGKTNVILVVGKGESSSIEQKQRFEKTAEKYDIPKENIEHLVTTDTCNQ
Outline: as §2

24 kDa MSP = target: T6, 24 kDa MSP (Mesocricetus auratus, UniProt Q9QXU1); test: Lectin binding
T6 sequence (Q9QXU1 16-172): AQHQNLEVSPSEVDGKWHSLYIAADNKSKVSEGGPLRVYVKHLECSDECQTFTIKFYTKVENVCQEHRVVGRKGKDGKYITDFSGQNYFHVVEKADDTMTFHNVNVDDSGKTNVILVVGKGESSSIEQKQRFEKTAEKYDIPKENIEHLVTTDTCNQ
Outline: (§3)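 Natural MSP, a mixture of three forms purified from adult male submandibular gland, was tested with a digoxigenin-labelled lectin kit (GNA, SNA, MAA, DSA, PNA). It was also passed through Con A, WGA and jacalin affinity columns. Unbound fractions and fractions eluted with lectin-specific sugars were checked for MSP forms by SDS-PAGE.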

30 kDa MSP = target: T7, 30 kDa MSP (Mesocricetus auratus, UniProt Q9QXU1); test: Lectin binding
T7 sequence (Q9QXU1 16-172): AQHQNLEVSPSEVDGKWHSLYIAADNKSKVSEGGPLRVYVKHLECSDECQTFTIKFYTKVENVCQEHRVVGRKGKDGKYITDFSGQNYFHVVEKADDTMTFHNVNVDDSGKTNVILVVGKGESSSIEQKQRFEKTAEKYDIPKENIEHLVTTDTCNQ
Outline: as §3

Row | Molecule | binding / competitor activity with rMSP in fluorescent-probe assay (in words) (recombinant MSP (rMSP)) | binding / competitor activity with rFLP in fluorescent-probe assay (in words) (recombinant FLP (rFLP)) | other results
1 | COc1nccnc1CC(C)C [IBMP, 2-isobutyl-3-methoxypyrazine] | high affinity | high affinity | IBMP found by GC-MS in protein peak fraction (binding to rMSP) (rMSP): specific binding; also recorded: retain and specifically carry (i.e. bind) detectable levels; IBMP found by GC-MS in protein peak fraction (binding to rFLP) (rFLP): specific binding; also recorded: retain and specifically carry (i.e. bind) detectable levels; IBMP found by GC-MS in protein peak fraction (binding to nMSP) [1]: specific binding; also recorded: retain and specifically carry (i.e. bind) detectable levels
2 | c1ccc(Nc2cccc3ccccc23)cc1 [1-NPN, N-phenyl-1-naphthylamine] | – | strong affinity | Kd (recombinant FLP (rFLP)): ~1.38 µM
3 | CC(=O)[C@H]1CC[C@H]2[C@@H]3CCC4=CC(=O)CC[C@]4(C)[C@H]3CC[C@]12C [progesterone] | extremely weak competitors | extremely weak competitors | –
4 | C=CC(O)CCCCC (centres unmarked) [1-octen-3-ol] | no competitor activity | no competitor activity | –
5 | CCCCCCCCCCCCCCCCCC(=O)O [stearic] | no competitor activity | no competitor activity | –
6 | CC(=O)N(O)CCCCCNC(=O)CCC(=O)N(O)CCCCCNC(=O)CCC(=O)N(O)CCCCCN [deferoxamine] | no competitor activity | no competitor activity | –
7 | CCCCCCCC/C=C\CCCCCCCC(=O)O [oleic] | no competitor activity | no competitor activity | –
8 | O=C(O)c1cc(O)ccc1O [2,5-dihrodoxy benzoic acid] | no competitor activity | no competitor activity | –
9 | CCCCCCCCCCCCCCCC(=O)O [palmitic] | no competitor activity | no competitor activity | –
10 | CCCCCCCCCCCCCCCCO [hexadecanol] | no competitor activity | no competitor activity | –
11 | Nc1cccc2cc3ccccc3cc12 [1-AMA, 1-aminoanthracene] | strong affinity | – | Kd (recombinant MSP (rMSP)): ~1.86 µM
12 | O=C(O)c1cccc(O)c1O [2,3-dihydroxybenzoic acid] | no competitor activity | no competitor activity | –
13 | C[C@]12CC[C@@H]3c4ccc(O)cc4CC[C@H]3[C@@H]1CC[C@@H]2O [17β-estradiol] | extremely weak competitors | extremely weak competitors | –
14 | C[C@]12CC[C@H]3[C@@H](CCC4=CC(=O)CC[C@@]43C)[C@@H]1CC[C@@H]2O [testosterone] | extremely weak competitors | extremely weak competitors | –
15 | CCCCCCCCCCCCCC(=O)O [myristic] | no competitor activity | no competitor activity | –
16 | PNA: Peanut agglutinin, digoxigenin labeled (protein, UniProt P02872 24-273, looked up, digoxigenin label) Galactose-binding lectin: AETVSFNFNSFSEGNPAINFQGDVTVLSNGNIQLTNLNKVNSVGRVLYAMPVRIWSSATGNVASFLTSFSFEMKDIKDYDPADGIIFFIAPEDTQIPAGSIGGGTLGVSDTKGAGHFVGVEFDTYSNSEYNDPPTDHVGIDVNSVDSVKTVPWNSVSGAVVKVTVIYDSSTKTLSVAVTNDNGDITTIAQVVDLKAKLPERVKFGFSASGSLGGRQIHLIRSWSFTSTLITTTRRSIDNNEKKIMNMASA | – | – | Binding of lectin to 24 kDa MSP (in words) (24 kDa MSP): lack of binding; Binding of lectin to 30 kDa MSP (in words) (30 kDa MSP): lack of binding
